Source: ChEMBL document CHEMBL1158960, “Constituents of leguminous plants, XIII. New triterpenoid saponins from Wistaria brachybotrys” (J Nat Prod, 1991)

Key:
Type in all cases: cell-based
[1] = tested on: Raji; experiment: Inhibition of 12-O-tetradecanoylphorbol-13-acetate-induced EBV-early antigen activation in human Raji cells at 100 molar ratio after 48 hrs relative to TPA; set-up: scale not given: the % may be the effect or the level left; details: human gammaherpesvirus 4
Summary of the method: (§1)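 EBV-EA activation induced in Raji cells by TPA (20 ng = 32 pmol); test triterpenoid dosed as mol ratio to TPA. Results expressed relative to positive control set at 100%, averages of three determinations ± SD.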

[2] = tested on: Raji; experiment: Inhibition of 12-O-tetradecanoylphorbol-13-acetate-induced EBV-early antigen activation in human Raji cells at 10 molar ratio after 48 hrs relative to TPA; set-up: scale not given: the % may be the effect or the level left; details: human gammaherpesvirus 4; summary of the method: as §1
[3] = Cytotoxicity against human Raji cells assessed as cell viability at 1000 molar ratio; details: read-out: Activity
Summary of the method: (§2)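 Raji cells exposed to TPA (20 ng = 32 pmol) together with test triterpenoid, dosed as mol ratio to TPA; viability of Raji cells recorded alongside EBV-EA assay, given as percentage.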

[4] = tested on: Raji; experiment: Inhibition of 12-O-tetradecanoylphorbol-13-acetate-induced EBV-early antigen activation in human Raji cells at 500 molar ratio after 48 hrs relative to TPA; details: human gammaherpesvirus 4; summary of the method: as §1
[5] = tested on: Raji; experiment: Inhibition of 12-O-tetradecanoylphorbol-13-acetate-induced EBV-early antigen activation in human Raji cells at 1000 molar ratio after 48 hrs relative to TPA; set-up: scale not given: the % may be the effect or the level left; details: human gammaherpesvirus 4; summary of the method: as §1
[6] = Cytotoxicity against human Raji cells assessed as cell viability at 500 molar ratio; details: read-out: Activity; summary of the method: as §2
[7] = Cytotoxicity against human Raji cells assessed as cell viability at 10 molar ratio; details: read-out: Activity; summary of the method: as §2
[8] = Cytotoxicity against human Raji cells assessed as cell viability at 100 molar ratio; details: read-out: Activity; summary of the method: as §2

Row | SMILES | Activity [1] [%] | Activity [2] [%] | viability at 1000 molar ratio [3] [%] | EBV-EA activation remaining (% of TPA control) [4] [%] | Activity [5] [%] | viability at 500 molar ratio [6] [%] | viability at 10 molar ratio [7] [%] | viability at 100 molar ratio [8] [%]
1 | CC1(C)CC(=O)[C@]2(C)CC[C@]3(C)C(=CC[C@@H]4[C@@]5(C)CC[C@H](O)[C@](C)(CO)[C@@H]5CC[C@]43C)[C@@H]2C1 [SOYASAPOGENOL E] | 43.9 | 89.5 | > 80 | 0 | 0 | > 80 | > 80 | > 80
2 | COC(=O)[C@H]1O[C@@H](O[C@H]2CC[C@@]3(C)[C@@H](CC[C@]4(C)[C@@H]3CC=C3[C@@H]5C[C@@](C)(C(=O)OC)C[C@@H](OC(C)=O)[C@]5(C)CC[C@]34C)[C@@]2(C)CO)[C@H](O[C@@H]2OC[C@@H](O)[C@H](O)[C@H]2O[C@@H]2O[C@@H](C)[C@H](O)[C@@H](O)[C@H]2O)[C@@H](O)[C@@H]1O [WISTARIASAPONIN G] | 62.6 | 79.7 | 0 | 15.4 |  | 10 | > 80 | > 80
3 | COC(=O)[C@H]1O[C@@H](O[C@H]2CC[C@@]3(C)[C@@H](CC[C@]4(C)[C@@H]3CC=C3[C@@H]5CC(C)(C)CC(=O)[C@]5(C)CC[C@]34C)[C@@]2(C)CO)[C@H](O[C@@H]2OC[C@@H](O)[C@H](O)[C@H]2O[C@@H]2O[C@@H](C)[C@H](O)[C@@H](O)[C@H]2O)[C@@H](O)[C@@H]1O [WISTARIASAPONIN D] | 86.1 | 92.8 | 10 | 51 | 0 | > 80 | > 80 | > 80
4 | COC(=O)[C@H]1O[C@@H](O[C@H]2CC[C@@]3(C)[C@@H](CC[C@]4(C)[C@@H]3CC=C3[C@@H]5CC(C)(C)CC(=O)[C@]5(C)CC[C@]34C)[C@@]2(C)CO)[C@H](O[C@@H]2O[C@H](CO)[C@H](O)[C@H](O)[C@H]2O[C@@H]2O[C@@H](C)[C@H](O)[C@@H](O)[C@H]2O)[C@@H](O)[C@@H]1O [DEHYDROSOYASAPONIN I] | 88.5 | 100 | 60 | 67.8 | 50.3 | > 80 | > 80 | > 80
